The test system of experiment [1] is A2780/CisR ovarian cancer xenograft. The experiment can be described thus: Anti-tumor efficacy in A2780/CisR ovarian cancer xenograft model. In kind it is in vivo, mice. The settings on record: q4d x 4, 20 mg/kg PTX and/or 20 mg/kg CP, cisplatin 3 mg/kg.
Experiment [2] deals with A2780/CisR (cisplatin resistant) ovarian cancer cell line. The experiment can be described thus: MTT cytotoxicity and combination index in A2780/CisR cells. In kind it is cell-based, human. The settings on record: 72 h. In a few lines:
(§1)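 Cells grown in RPMI1640 with 10% FBS and 1% penicillin-streptomycin, seeded at 3000 cells/well 24 h before treatment, then exposed to free or micelle-incorporated drug serially diluted in full medium for 72 h. MTT added for 4 h at 37°C, formazan dissolved in DMSO, absorbance read at 562 nm. Survival relative to untreated wells; six wells, mean ± standard deviation; IC50 from fitted curves.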

For experiment [3], the system named is LCC-6-MDR orthotopic tumor. The experiment can be described thus: Anti-tumor efficacy in orthotopic LCC-6-MDR breast cancer model. The conditions noted are these: q4d x 4; 60 mg/kg PTX and/or 4.5 mg/kg C6CP, cisplatin 3 mg/kg. In kind it is in vivo, mice.
The test system of experiment [4] is A2780 ovarian cancer cell line. The experiment in a line: MTT cytotoxicity assay in A2780 cells. The settings on record: 72 h. In kind it is cell-based, human. The procedure, abridged:
as §1

Structures are written as SMILES.

`N.N.[Cl][Pt][Cl]` [cisplatin]: the “effect on tumor growth” value in experiment [1] is “small but significant effect by delaying the tumor growth”. Also, in experiment [1] (untreated 10.5 days), the median lifespan was found to be 14.5 days. In addition, the half-maximal inhibitory concentration (IC50) in experiment [2] turned out to be 10.88 µg/mL; in experiment [4], 1.141 µg/mL. Moreover, the “antitumor effect” value in experiment [3] was “considerable antitumor effect”.

Usually IC50 stands for the point on the concentration scale where inhibition reaches its midpoint.

For the origin of these results see paper PMC6331221 (Biomaterials, 2018).
